Test results as given in ChEMBL document CHEMBL1122906, “Improved antagonists of luteinizing hormone-releasing hormone modified in position 7” (1985).
Square brackets hold non-standard residues; d marks the D form. Peptide text beside a SMILES is read from it. dPhe(4-Cl) = N[C@H](Cc1ccc(Cl)cc1)C(=O)O; d2Nal = N[C@H](Cc1ccc2ccccc2c1)C(=O)O

Experiments:
Type in all cases: functional
Rattus norvegicus [1] = organism: Rattus norvegicus; assay: Percent anti-ovulatory activity in Sprague-Dawley rats against percent of 10 rats that did not ovulate at dose 1 ug
Summary of the method: (§1)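 Antiovulatory activity was tested in Sprague-Dawley rats using the standard rat antiovulatory assay. Analogues were given in a 40% propylene glycol-saline vehicle at the stated microgram dose. The value is the percentage of the (n) rats in each group in which ovulation was blocked.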

Rattus norvegicus [2] = organism: Rattus norvegicus; assay: Percent anti-ovulatory activity in Sprague-Dawley rats against percent of 8 rats that did not ovulate at dose 3 microg; summary of the method: as §1
Rattus norvegicus [3] = organism: Rattus norvegicus; assay: Percent anti-ovulatory activity in Sprague-Dawley rats against percent of 10 rats that did not ovulate at dose 3 ug; summary of the method: as §1
Rattus norvegicus [4] = organism: Rattus norvegicus; assay: Percent anti-ovulatory activity in Sprague-Dawley rats against percent of 10 rats that did not ovulate at dose 1 microg; summary of the method: as §1
Rattus norvegicus [5] = organism: Rattus norvegicus; assay: Percent anti-ovulatory activity in Sprague-Dawley rats against percent of 13 rats that did not ovulate at dose 0.5 microg; summary of the method: as §1
Rattus norvegicus [6] = organism: Rattus norvegicus; assay: Percent anti-ovulatory activity in Sprague-Dawley rats against percent of 7 rats that did not ovulate at dose 3 microg; summary of the method: as §1
Rattus norvegicus [7] = organism: Rattus norvegicus; assay: Percent anti-ovulatory activity in Sprague-Dawley rats against percent of 9 rats that did not ovulate at dose 1 microg; summary of the method: as §1
Rattus norvegicus [8] = organism: Rattus norvegicus; assay: Percent anti-ovulatory activity in Sprague-Dawley rats against percent of 11 rats that did not ovulate at dose 3 microg; summary of the method: as §1
Rattus norvegicus [9] = organism: Rattus norvegicus; assay: Percent anti-ovulatory activity in Sprague-Dawley rats against percent of 5 rats that did not ovulate at dose 1 microg; summary of the method: as §1
Rattus norvegicus [10] = organism: Rattus norvegicus; assay: Percent anti-ovulatory activity in Sprague-Dawley rats against percent of 8 rats that did not ovulate at dose 50 microg; summary of the method: as §1
Rattus norvegicus [11] = organism: Rattus norvegicus; assay: Percent anti-ovulatory activity in Sprague-Dawley rats against percent of 10 rats that did not ovulate at dose 0.5 microg; summary of the method: as §1
Rattus norvegicus [12] = organism: Rattus norvegicus; assay: Percent anti-ovulatory activity in Sprague-Dawley rats against percent of 10 rats that did not ovulate at dose 3 microg; summary of the method: as §1
Rattus norvegicus [13] = organism: Rattus norvegicus; assay: Percent anti-ovulatory activity in Sprague-Dawley rats against percent of 11 rats that did not ovulate at dose 1 microg; summary of the method: as §1
Rattus norvegicus [14] = organism: Rattus norvegicus; assay: Percent anti-ovulatory activity in Sprague-Dawley rats against percent of 13 rats that did not ovulate at dose 1 ug; summary of the method: as §1
Rattus norvegicus [15] = organism: Rattus norvegicus; assay: Percent anti-ovulatory activity in Sprague-Dawley rats against percent of 9 rats that did not ovulate at dose 3 microg; summary of the method: as §1
Rattus norvegicus [16] = organism: Rattus norvegicus; assay: Percent anti-ovulatory activity in Sprague-Dawley rats against percent of 12 rats that did not ovulate at dose 3 microg; summary of the method: as §1
Rattus norvegicus [17] = organism: Rattus norvegicus; assay: Percent anti-ovulatory activity in Sprague-Dawley rats against percent of 13 rats that did not ovulate at dose 7.5 microg; summary of the method: as §1
Rattus norvegicus [18] = organism: Rattus norvegicus; assay: Percent anti-ovulatory activity in Sprague-Dawley rats against percent of 8 rats that did not ovulate at dose 1 microg; summary of the method: as §1
Rattus norvegicus [19] = organism: Rattus norvegicus; assay: Percent anti-ovulatory activity in Sprague-Dawley rats against percent of 11 rats that did not ovulate at dose 0.5 ug; summary of the method: as §1
Rattus norvegicus [20] = organism: Rattus norvegicus; assay: Percent anti-ovulatory activity in Sprague-Dawley rats against percent of 10 rats that did not ovulate at dose 50 microg; summary of the method: as §1

CC(=O)N[C@H](Cc1ccc2ccccc2c1)C(=O)N[C@H](Cc1ccc(Cl)cc1)C(=O)N[C@H](Cc1c[nH]c2ccccc12)C(=O)N[C@@H](CO)C(=O)N[C@@H](Cc1ccc(O)cc1)C(=O)N[C@H](CCCN=C(N)N)C(=O)N[C@@H](Cc1ccc(F)cc1)C(=O)N[C@@H](CCCN=C(N)N)C(=O)N1CCC[C@H]1C(=O)N[C@H](C)C(N)=O
Activity (Rattus norvegicus [1]): 0% | Activity (Rattus norvegicus [2]): 75%

CC(=O)N[C@H](Cc1ccc2ccccc2c1)C(=O)N[C@H](Cc1ccc(Cl)cc1)C(=O)N[C@H](Cc1c[nH]c2ccccc12)C(=O)N[C@@H](CO)C(=O)N[C@@H](Cc1ccc(O)cc1)C(=O)N[C@H](CCCN=C(N)N)C(=O)N[C@H](C(=O)N[C@@H](CCCN=C(N)N)C(=O)N1CCC[C@H]1C(=O)N[C@H](C)C(N)=O)[C@@H](C)O
Activity (Rattus norvegicus [3]): 20%

CC(=O)N[C@H](Cc1ccc(Cl)cc1)C(=O)N[C@H](Cc1ccc(Cl)cc1)C(=O)N[C@H](Cc1c[nH]c2ccccc12)C(=O)N[C@@H](CO)C(=O)N[C@@H](Cc1ccc(O)cc1)C(=O)N[C@H](CCCN=C(N)N)C(=O)N[C@@H](Cc1ccccc1)C(=O)N[C@@H](CCCN=C(N)N)C(=O)N1CCC[C@H]1C(=O)N[C@H](C)C(N)=O (Ac-[dPhe(4-Cl)][dPhe(4-Cl)][dW]SY[dR]FRP[dA]-NH2)
Activity (Rattus norvegicus [4]): 20%

CC(=O)N[C@H](Cc1ccc2ccccc2c1)C(=O)N[C@H](Cc1ccc(Cl)cc1)C(=O)N[C@H](Cc1c[nH]c2ccccc12)C(=O)N[C@@H](CO)C(=O)N[C@@H](Cc1ccc(O)cc1)C(=O)N[C@H](CCCN=C(N)N)C(=O)N[C@@H](Cc1ccc(O)cc1)C(=O)N[C@@H](CCCN=C(N)N)C(=O)N1CCC[C@H]1C(=O)N[C@H](C)C(N)=O
Activity (Rattus norvegicus [5]): 31% | Activity (Rattus norvegicus [6]): 100% | Activity (Rattus norvegicus [7]): 89%

CC(=O)N[C@H](Cc1ccc2ccccc2c1)C(=O)N[C@H](Cc1ccc(Cl)cc1)C(=O)N[C@H](Cc1c[nH]c2ccccc12)C(=O)N[C@@H](CO)C(=O)N[C@@H](Cc1ccc(O)cc1)C(=O)N[C@H](CCCN=C(N)N)C(=O)N[C@@H](Cc1c(F)c(F)c(F)c(F)c1F)C(=O)N[C@@H](CCCN=C(N)N)C(=O)N1CCC[C@H]1C(=O)N[C@H](C)C(N)=O
Activity (Rattus norvegicus [8]): 100% | Activity (Rattus norvegicus [9]): 20%

CC(=O)N[C@H](Cc1ccc2ccccc2c1)C(=O)N[C@@H]1CSSC[C@@H](C(=O)N[C@@H](CCCN=C(N)N)C(=O)N2CCC[C@H]2C(=O)N[C@H](C)C(N)=O)NC(=O)[C@@H](CCCN=C(N)N)NC(=O)[C@H](Cc2ccc(O)cc2)NC(=O)[C@H](CO)NC(=O)[C@@H](Cc2c[nH]c3ccccc23)NC1=O
Activity (Rattus norvegicus [10]): 0%

CC(=O)N[C@H](Cc1ccc2ccccc2c1)C(=O)N[C@H](Cc1ccc(Cl)cc1)C(=O)N[C@H](Cc1c[nH]c2ccccc12)C(=O)N[C@@H](CO)C(=O)N[C@@H](Cc1ccc(O)cc1)C(=O)N[C@H](CCCN=C(N)N)C(=O)N[C@@H](Cc1ccc(C)cc1)C(=O)N[C@@H](CCCN=C(N)N)C(=O)N1CCC[C@H]1C(=O)N[C@H](C)C(N)=O
Activity (Rattus norvegicus [7]): 22%

CC(=O)N[C@H](Cc1ccc2ccccc2c1)C(=O)N[C@H](Cc1ccc(Cl)cc1)C(=O)N[C@H](Cc1c[nH]c2ccccc12)C(=O)N[C@@H](CO)C(=O)N[C@@H](Cc1ccc(O)cc1)C(=O)N[C@H](CCCN=C(N)N)C(=O)N[C@@H](Cc1ccc2ccccc2c1)C(=O)N[C@@H](CCCN=C(N)N)C(=O)N1CCC[C@H]1C(=O)N[C@H](C)C(N)=O
Activity (Rattus norvegicus [11]): 0% | Activity (Rattus norvegicus [12]): 100%

CC(=O)N[C@H](Cc1ccc2ccccc2c1)C(=O)N[C@H](Cc1ccc2ccccc2c1)C(=O)N[C@H](Cc1c[nH]c2ccccc12)C(=O)N[C@@H](CO)C(=O)N[C@@H](Cc1ccc(O)cc1)C(=O)N[C@H](CCCN=C(N)N)C(=O)N[C@@H](CC(C)C)C(=O)N[C@@H](CCCN=C(N)N)C(=O)N1CCC[C@H]1C(=O)N[C@H](C)C(N)=O
Activity (Rattus norvegicus [13]): 0%

CC(=O)N[C@H](Cc1ccc2ccccc2c1)C(=O)N[C@H](Cc1ccc(Cl)cc1)C(=O)N[C@H](Cc1c[nH]c2ccccc12)C(=O)N[C@@H](CO)C(=O)N[C@@H](Cc1ccc(O)cc1)C(=O)N[C@H](CCCN=C(N)N)C(=O)N[C@@H](CC(C)C)C(=O)N[C@@H](CCCN=C(N)N)C(=O)N1CCC[C@H]1C(=O)N[C@H](C)C(N)=O (Ac-[d2Nal][dPhe(4-Cl)][dW]SY[dR]LRP[dA]-NH2)
Activity (Rattus norvegicus [14]): 77% | Activity (Rattus norvegicus [15]): 100%

CC(=O)N[C@H](Cc1ccc2ccccc2c1)C(=O)N[C@H](Cc1ccc(Cl)cc1)C(=O)N[C@H](Cc1c[nH]c2ccccc12)C(=O)N[C@@H](CO)C(=O)N[C@@H](Cc1ccc(O)cc1)C(=O)N[C@H](CCCN=C(N)N)C(=O)N[C@@H](Cc1ccc(Cl)cc1)C(=O)N[C@@H](CCCN=C(N)N)C(=O)N1CCC[C@H]1C(=O)N[C@H](C)C(N)=O
Activity (Rattus norvegicus [13]): 9% | Activity (Rattus norvegicus [16]): 100%

CC(=O)N[C@H](Cc1ccc2ccccc2c1)C(=O)N[C@H](Cc1ccc(Cl)cc1)C(=O)N[C@H](Cc1c[nH]c2ccccc12)C(=O)N[C@@H](CO)C(=O)N[C@@H](Cc1ccc(O)cc1)C(=O)N[C@H](CCCN=C(N)N)C(=O)N[C@@H](Cc1c[nH]c2ccccc12)C(=O)N[C@@H](CCCN=C(N)N)C(=O)N1CCC[C@H]1C(=O)N[C@H](C)C(N)=O
Activity (Rattus norvegicus [11]): 10% | Activity (Rattus norvegicus [2]): 85%

CC(=O)N[C@H](Cc1ccc2ccccc2c1)C(=O)N[C@H](Cc1ccc(Cl)cc1)C(=O)N[C@H](Cc1c[nH]c2ccccc12)C(=O)N[C@@H](CO)C(=O)N[C@@H](Cc1ccc(O)cc1)C(=O)N[C@H](CCCN=C(N)N)C(=O)N[C@@H](CCCCN)C(=O)N[C@@H](CCCN=C(N)N)C(=O)N1CCC[C@H]1C(=O)N[C@H](C)C(N)=O
Activity (Rattus norvegicus [17]): 0%

CC(=O)N[C@H](Cc1ccc2ccccc2c1)C(=O)N[C@H](Cc1ccc(Cl)cc1)C(=O)N[C@H](Cc1c[nH]c2ccccc12)C(=O)N[C@@H](CO)C(=O)N[C@H]1CSSC[C@@H](C(=O)N[C@@H](CCCN=C(N)N)C(=O)N2CCC[C@H]2C(=O)N[C@H](C)C(N)=O)NC(=O)[C@@H](CCCN=C(N)N)NC1=O
Activity (Rattus norvegicus [10]): 0%

CC(=O)N[C@H](Cc1ccc2ccccc2c1)C(=O)N[C@H](Cc1ccc(Cl)cc1)C(=O)N[C@H](Cc1c[nH]c2ccccc12)C(=O)N[C@@H](CO)C(=O)N[C@@H](Cc1ccc(O)cc1)C(=O)N[C@H](CCCN=C(N)N)C(=O)N(C)[C@@H](Cc1ccccc1)C(=O)N[C@@H](CCCN=C(N)N)C(=O)N1CCC[C@H]1C(=O)N[C@H](C)C(N)=O
Activity (Rattus norvegicus [18]): 13% | Activity (Rattus norvegicus [15]): 11%

CC(=O)N[C@H](Cc1ccc2ccccc2c1)C(=O)N[C@H](Cc1ccc(Cl)cc1)C(=O)N[C@H](Cc1c[nH]c2ccccc12)C(=O)N[C@H]1CSSC[C@@H](C(=O)N[C@@H](CCCN=C(N)N)C(=O)N2CCC[C@H]2C(=O)N[C@H](C)C(N)=O)NC(=O)[C@@H](CCCN=C(N)N)NC(=O)[C@H](Cc2ccc(O)cc2)NC1=O
Activity (Rattus norvegicus [10]): 0%

CC(=O)N[C@H](Cc1ccc2ccccc2c1)C(=O)N[C@H](Cc1ccc(Cl)cc1)C(=O)N[C@H](Cc1c[nH]c2ccccc12)C(=O)N[C@@H](CO)C(=O)N[C@@H](Cc1ccc(O)cc1)C(=O)N[C@H](CCCN=C(N)N)C(=O)N[C@@H](Cc1ccccc1)C(=O)N[C@@H](CCCN=C(N)N)C(=O)N1CCC[C@H]1C(=O)N[C@H](C)C(N)=O (Ac-[d2Nal][dPhe(4-Cl)][dW]SY[dR]FRP[dA]-NH2)
Activity (Rattus norvegicus [19]): 64%

CC(=O)N[C@H](Cc1ccc2ccccc2c1)C(=O)N[C@H](Cc1ccc2ccccc2c1)C(=O)N[C@H](Cc1c[nH]c2ccccc12)C(=O)N[C@@H](CO)C(=O)N[C@@H](Cc1ccc(O)cc1)C(=O)N[C@H](CCCN=C(N)N)C(=O)N[C@@H](Cc1ccc(O)cc1)C(=O)N[C@@H](CCCN=C(N)N)C(=O)N1CCC[C@H]1C(=O)N[C@H](C)C(N)=O
Activity (Rattus norvegicus [7]): 11%

CC(=O)N[C@H](Cc1ccc2ccccc2c1)C(=O)N[C@H](Cc1ccc(Cl)cc1)C(=O)N[C@@H]1CSSC[C@@H](C(=O)N[C@@H](CCCN=C(N)N)C(=O)N2CCC[C@H]2C(=O)N[C@H](C)C(N)=O)NC(=O)[C@@H](CCCN=C(N)N)NC(=O)[C@H](Cc2ccc(O)cc2)NC(=O)[C@H](CO)NC1=O
Activity (Rattus norvegicus [20]): 0%
